Activity calls are given as the source filed them. No cut-off for these calls is given here.
Columns and labels:
PC-3 = test: Cytotoxicity against human PC3 cells after 48 hrs by SRB assay; assay type: functional, cell-based; conditions: PC-3, 48 h
How it was run: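 PC-3 cells grown in RPMI1640 with 10% FBS at 37 °C, 5% CO₂. Seeded in medium with 5% FBS; after 24 h, one plate fixed with 10% TCA as T₀. Compound or 0.1% DMSO vehicle added for 48 h, then TCA fixation and 0.4% SRB in 1% acetic acid. Dye solubilized in 10 mM Trizma base, absorbance read at 515 nm. IC50 is the concentration giving 50% reduction of the protein gain in controls.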

[1] = molecular target: Telomerase reverse transcriptase (Homo sapiens) (UniProt O14746); test: Inhibition of telomerase activity in human H1299 cell free extract at 10 uM by modified TRAP assay
How it was run: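 TRAP assay using total cell lysate from H1299 lung cancer cells as the telomerase source, with protein measured against BSA standards. Compounds tested at 10 µM. Controls were lysate without inhibitor (positive) and RNase A-treated extract without inhibitor (negative).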

[2] = Growth of human H1299 cells at 100 uM 48 hrs by MTT assay; conditions: NCI-H1299, 48 h
[3] = Growth of human H1299 cells at 1 uM after 48 hrs by MTT assay; conditions: NCI-H1299, 48 h
[4] = Growth of human H1299 cells at 10 uM after 48 hrs by MTT assay; conditions: NCI-H1299, 48 h
[5] = molecular target: Telomerase reverse transcriptase (Homo sapiens) (UniProt O14746); test: Residual activity of human TERT in H1299 cells at 1 uM after 24 hrs by SEAP reporter gene assay
[6] = molecular target: Telomerase reverse transcriptase (Homo sapiens) (UniProt O14746); test: Residual activity of human TERT in H1299 cells at 10 uM after 24 hrs by SEAP reporter gene assay
[7] = molecular target: Telomerase reverse transcriptase (Homo sapiens) (UniProt O14746); test: Residual activity of human TERT in H1299 cells at 100 uM after 24 hrs by SEAP reporter gene assay

Telomerase reverse transcriptase (Homo sapiens), sequence (O14746 whole entry): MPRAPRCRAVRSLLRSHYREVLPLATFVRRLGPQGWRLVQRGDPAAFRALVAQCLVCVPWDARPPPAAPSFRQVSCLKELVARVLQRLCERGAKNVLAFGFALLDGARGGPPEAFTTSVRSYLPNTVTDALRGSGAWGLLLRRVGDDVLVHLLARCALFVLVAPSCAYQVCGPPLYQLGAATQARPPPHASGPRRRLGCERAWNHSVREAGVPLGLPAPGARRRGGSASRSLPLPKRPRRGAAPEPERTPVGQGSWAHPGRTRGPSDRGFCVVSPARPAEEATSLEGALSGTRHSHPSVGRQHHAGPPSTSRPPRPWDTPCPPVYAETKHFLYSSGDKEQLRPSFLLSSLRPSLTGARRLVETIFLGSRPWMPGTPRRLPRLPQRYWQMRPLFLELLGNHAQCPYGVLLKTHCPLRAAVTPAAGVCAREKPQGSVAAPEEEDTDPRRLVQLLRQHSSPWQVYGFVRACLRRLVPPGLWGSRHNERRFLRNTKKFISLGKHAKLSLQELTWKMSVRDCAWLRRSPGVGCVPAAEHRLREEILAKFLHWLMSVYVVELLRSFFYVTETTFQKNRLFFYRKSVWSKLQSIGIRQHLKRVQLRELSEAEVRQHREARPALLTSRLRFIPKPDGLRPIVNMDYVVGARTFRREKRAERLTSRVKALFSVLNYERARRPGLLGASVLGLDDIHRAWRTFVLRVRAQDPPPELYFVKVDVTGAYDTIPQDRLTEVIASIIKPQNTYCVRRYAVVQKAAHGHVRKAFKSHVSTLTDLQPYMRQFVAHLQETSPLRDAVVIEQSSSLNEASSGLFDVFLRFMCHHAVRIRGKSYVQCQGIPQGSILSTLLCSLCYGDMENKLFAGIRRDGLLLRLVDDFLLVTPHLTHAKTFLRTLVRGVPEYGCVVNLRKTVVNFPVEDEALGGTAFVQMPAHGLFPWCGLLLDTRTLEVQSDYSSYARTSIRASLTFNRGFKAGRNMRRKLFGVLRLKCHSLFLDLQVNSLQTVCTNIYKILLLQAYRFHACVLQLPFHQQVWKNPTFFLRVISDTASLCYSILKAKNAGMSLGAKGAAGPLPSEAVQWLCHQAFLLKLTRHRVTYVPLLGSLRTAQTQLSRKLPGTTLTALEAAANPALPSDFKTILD

SMILES	inhibition [1]	residual activity [5] [%]	residual activity [6] [%]	residual activity [7] [%]	IC50 (PC-3) [µM]	growth, % of control at 100 µM [2] [%]	growth, % of control at 1 µM [3] [%]	growth, % of control at 10 µM [4] [%]
Cc1cc(C(=O)Nc2c(NC(=O)CCl)ccc3c2C(=O)c2ccccc2C3=O)c(C)o1	inactive	81	2	0	4.31	0	96	2
Cc1ccc(C(=O)Nc2c(NC(=O)CN3CCN(c4ncccn4)CC3)ccc3c2C(=O)c2ccccc2C3=O)cc1	inactive	87	79	19	> 20	59	102	91
O=C(CCCl)Nc1ccc2c(c1NC(=O)CCCl)C(=O)c1ccccc1C2=O	inactive	96	94	15	> 20	5	101	83

Further lines, with some results ahead:

inhibition [1]	residual activity [5] [%]	residual activity [6] [%]	residual activity [7] [%]	SMILES	IC50 (PC-3) [µM]	growth, % of control at 100 µM [2] [%]	growth, % of control at 1 µM [3] [%]	growth, % of control at 10 µM [4] [%]
inactive	85	8	6	O=C(CCl)Nc1ccc2c(c1NC(=O)c1ccc(C(F)(F)F)cc1)C(=O)c1ccccc1C2=O	6.67	0	86	6
inactive	15	13	13	O=C(CCl)Nc1ccc2c(c1NC(=O)CCl)C(=O)c1ccccc1C2=O	1.19	0	8	0
inactive	93	8	1	O=C(CCl)Nc1ccc2c(c1NC(=O)Cc1ccc(F)cc1)C(=O)c1ccccc1C2=O	> 20	6	88	7

Reference: ChEMBL document CHEMBL1926565, “Synthesis, antiproliferative activities and telomerase inhibition evaluation of novel asymmetrical 1,2-disubstituted amidoanthraquinone derivatives” (Eur J Med Chem, 2012)
